Measurements as given in ChEMBL document CHEMBL2384906, “Biological activity, design, synthesis and structure activity relationship of some novel derivatives of curcumin containing sulfonamides” (Eur J Med Chem, 2013).
Values after ≈ are worked out from the molar mass of the structure shown. Active and inactive are the calls of the source. The rule behind the calls is not given here.

Legend:
Curvularia lunata [1] = experiment: Antifungal activity against Curvularia lunata MTCC 581 assessed as zone of inhibition at 80 uM after 48 hrs by disc diffusion method; type: functional; settings: MTCC 581, 48 h, read-out: IZ
Outline: (§1)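 Spores from 4-day potato dextrose agar cultures, suspended in sterile water at 1.5 × 10⁵ CFU/mL. 0.2 mL was spread on potato dextrose agar. 5 mm filter-paper discs soaked with test compound were laid on the lawn. Incubation was 48 h at 28 °C, then the inhibition zone was measured in mm. Fluconazole was the positive control and acetone the negative control.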

Trichoderma viride [2] = experiment: Antifungal activity against Trichoderma viride MTCC 1107 after 48 hrs; type: functional; settings: MTCC 1107, 48 h
Mus musculus = experiment: Antiinflammatory activity in mouse assessed as inhibition of carrageenan-induced increase in paw volume at 200 mg/kg administered 1 hr prior to carrageenan challenge measured after 3 hrs relative to control; type: functional
Outline: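 Mice were fasted 2 h and placed in groups of five. Controls received saline i.p. Phenylbutazone was given at 100 mg/kg i.p., curcumin at 200 mg/kg i.p., and derivatives at 200 mg/kg. After 1 h, 0.1 mL of 1% carrageenan in saline was injected subplantar into the right hind paw. Paw volume was followed by plethysmometer for 3 h, and % inhibition was calculated as (Vc − Vt)/Vc × 100.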

Escherichia coli [3] = experiment: Antimicrobial activity against Escherichia coli ATCC 35218 after 24 hrs by broth micro serial dilution method; type: functional; settings: ATCC 35218, 24 h
Outline: (§2)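 This was broth microdilution in autoclaved Mueller-Hinton broth. 150 µL of compound per well was serially diluted […], and 50 µL of test organism was added. Plates were incubated 24 h at 37 °C and optical density was read.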

Salmonella typhi [4] = experiment: Antimicrobial activity against Salmonella typhi ATCC 23564 after 24 hrs by broth micro serial dilution method; type: functional, Salmonella enterica subsp. enterica serovar Typhi; settings: Salmonella enterica, ATCC 23564, 24 h
Aspergillus niger [5] = experiment: Antifungal activity against Aspergillus niger MTCC 1108 assessed as zone of inhibition at 80 uM after 48 hrs by disc diffusion method; type: functional; outline: as §1
Bacillus cereus [6] = experiment: Antimicrobial activity against Bacillus cereus MTCC 7350 assessed as diameter of inhibition zone at 40 uM after 24 hrs by Kirby -Baur disc diffusion method; type: functional
Outline: (§3)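 Kirby-Bauer disc diffusion was used. Acetone stocks (160 µM) were serially doubled down to 80, 40 and 20 µM. 4 µL of each went onto 5 mm sterile paper discs, which were dried 30 min at 50 °C. Inoculum was 1.5 × 10⁸ CFU/mL diluted to 3 × 10² CFU/mL, and 50 µL was spread on Mueller-Hinton agar. After 24 h at 37 °C the inhibition-zone diameter was measured. Ciprofloxacin served as positive control.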

Pseudomonas aeruginosa [7] = experiment: Antimicrobial activity against Pseudomonas aeruginosa ATCC 15499 assessed as diameter of inhibition zone at 20 uM after 24 hrs by Kirby -Baur disc diffusion method; type: functional; outline: as §3
Trichoderma viride [8] = experiment: Antifungal activity against Trichoderma viride MTCC 1107 assessed as zone of inhibition at 80 uM after 48 hrs by disc diffusion method; type: functional; settings: MTCC 1107, 48 h, read-out: IZ; outline: as §1
Pseudomonas aeruginosa [9] = experiment: Antimicrobial activity against Pseudomonas aeruginosa ATCC 15499 after 24 hrs by broth micro serial dilution method; type: functional; settings: ATCC 15499, 24 h; outline: as §2
Bacillus cereus [10] = experiment: Antimicrobial activity against Bacillus cereus MTCC 7350 assessed as diameter of inhibition zone at 20 uM after 24 hrs by Kirby -Baur disc diffusion method; type: functional; outline: as §3
Aspergillus flavus [11] = experiment: Antifungal activity against Aspergillus flavus MTCC 1021 assessed as zone of inhibition at 80 uM after 48 hrs by disc diffusion method; type: functional; outline: as §1
Aspergillus niger [12] = experiment: Antifungal activity against Aspergillus niger MTCC 1108 after 48 hrs; type: functional
Staphylococcus aureus [13] = experiment: Antimicrobial activity against Staphylococcus aureus ATCC 11632 assessed as diameter of inhibition zone at 40 uM after 24 hrs by Kirby -Baur disc diffusion method; type: functional; outline: as §3
QG-56 = experiment: Cytotoxicity against human QG56 cells after 24 hrs by MTT assay; type: functional, cell-based
Outline: (§4)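 The MTT assay seeded 5 × 10⁴ cells per well and grew them 24 h in RPMI 1640 with compound at 2.5–200 µM. Medium without cells was the blank and adriamycin the positive control. MTT was added for 4 h at 37 °C, formazan was solubilised, and absorbance was read at 570 nm. IC50 is the concentration that cuts viability 50% against untreated cells.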

Curvularia lunata [14] = experiment: Antifungal activity against Curvularia lunata MTCC 581 assessed as zone of inhibition at 20 uM after 48 hrs by disc diffusion method; type: functional; settings: MTCC 581, 48 h, read-out: IZ; outline: as §1
Salmonella typhi [15] = experiment: Antimicrobial activity against Salmonella typhi ATCC 23564 assessed as diameter of inhibition zone at 40 uM after 24 hrs by Kirby -Baur disc diffusion method; type: functional; settings: Salmonella enterica subsp. enterica serovar Typhi
HeLa = experiment: Cytotoxicity against human HeLa cells after 24 hrs by MTT assay; type: functional, cell-based; outline: as §4
Salmonella typhi [16] = experiment: Antimicrobial activity against Salmonella typhi ATCC 23564 assessed as diameter of inhibition zone at 20 uM after 24 hrs by Kirby -Baur disc diffusion method; type: functional; settings: Salmonella enterica subsp. enterica serovar Typhi
Pseudomonas aeruginosa [17] = experiment: Antimicrobial activity against Pseudomonas aeruginosa ATCC 15499 assessed as diameter of inhibition zone at 80 uM after 24 hrs by Kirby -Baur disc diffusion method; type: functional; settings: ATCC 15499, 24 h, read-out: DIZ; outline: as §3
Staphylococcus aureus [18] = experiment: Antimicrobial activity against Staphylococcus aureus ATCC 11632 assessed as diameter of inhibition zone at 20 uM after 24 hrs by Kirby -Baur disc diffusion method; type: functional; outline: as §3
Curvularia lunata [19] = experiment: Antifungal activity against Curvularia lunata MTCC 581 assessed as zone of inhibition at 40 uM after 48 hrs by disc diffusion method; type: functional; settings: MTCC 581, 48 h, read-out: IZ; outline: as §1
Staphylococcus aureus [20] = experiment: Antimicrobial activity against Staphylococcus aureus ATCC 11632 assessed as diameter of inhibition zone at 80 uM after 24 hrs by Kirby -Baur disc diffusion method; type: functional; settings: ATCC 11632, 24 h, read-out: DIZ; outline: as §3
Staphylococcus aureus [21] = experiment: Antimicrobial activity against Staphylococcus aureus ATCC 11632 after 24 hrs by broth micro serial dilution method; type: functional; settings: ATCC 11632, 24 h; outline: as §2
Bacillus cereus [22] = experiment: Antimicrobial activity against Bacillus cereus MTCC 7350 after 24 hrs by broth micro serial dilution method; type: functional; settings: MTCC 7350, 24 h; outline: as §2
HepG2 = experiment: Cytotoxicity against human HepG2 cells after 24 hrs by MTT assay; type: functional, cell-based; outline: as §4
Trichoderma viride [23] = experiment: Antifungal activity against Trichoderma viride MTCC 1107 assessed as zone of inhibition at 40 uM after 48 hrs by disc diffusion method; type: functional; settings: MTCC 1107, 48 h, read-out: IZ; outline: as §1
Curvularia lunata [24] = experiment: Antifungal activity against Curvularia lunata MTCC 581 after 48 hrs; type: functional; settings: MTCC 581, 48 h
Escherichia coli [25] = experiment: Antimicrobial activity against Escherichia coli ATCC 35218 assessed as diameter of inhibition zone at 80 uM after 24 hrs by Kirby -Baur disc diffusion method; type: functional; outline: as §3
Aspergillus flavus [26] = experiment: Antifungal activity against Aspergillus flavus MTCC 1021 after 48 hrs; type: functional
Bacillus cereus [27] = experiment: Antimicrobial activity against Bacillus cereus MTCC 7350 assessed as diameter of inhibition zone at 80 uM after 24 hrs by Kirby -Baur disc diffusion method; type: functional; settings: MTCC 7350, 24 h, read-out: DIZ; outline: as §3
Trichoderma viride [28] = experiment: Antifungal activity against Trichoderma viride MTCC 1107 assessed as zone of inhibition at 20 uM after 48 hrs by disc diffusion method; type: functional; settings: MTCC 1107, 48 h, read-out: IZ; outline: as §1
Pseudomonas aeruginosa [29] = experiment: Antimicrobial activity against Pseudomonas aeruginosa ATCC 15499 assessed as diameter of inhibition zone at 40 uM after 24 hrs by Kirby -Baur disc diffusion method; type: functional; outline: as §3
HCT-116 = experiment: Cytotoxicity against human HCT116 cells after 24 hrs by MTT assay; type: functional, cell-based; outline: as §4
Salmonella typhi [30] = experiment: Antimicrobial activity against Salmonella typhi ATCC 23564 assessed as diameter of inhibition zone at 80 uM after 24 hrs by Kirby -Baur disc diffusion method; type: functional, Salmonella enterica subsp. enterica serovar Typhi; settings: Salmonella enterica, ATCC 23564, 24 h; read-out: DIZ
Escherichia coli [31] = experiment: Antimicrobial activity against Escherichia coli ATCC 35218 assessed as diameter of inhibition zone at 40 uM after 24 hrs by Kirby -Baur disc diffusion method; type: functional; settings: ATCC 35218, 24 h, read-out: DIZ; outline: as §3
Escherichia coli [32] = experiment: Antimicrobial activity against Escherichia coli ATCC 35218 assessed as diameter of inhibition zone at 20 uM after 24 hrs by Kirby -Baur disc diffusion method; type: functional; settings: ATCC 35218, 24 h, read-out: DIZ; outline: as §3

SMILES	zone of inhibition at 80 µM (Curvularia lunata [1])	MIC (Trichoderma viride [2])	inhibition in vivo at 200 mg/kg (Mus musculus)	MIC (Escherichia coli [3])	MIC (Salmonella typhi [4])	inhibition zone (IZ) (Aspergillus niger [5])	diameter of the inhibition zone (DIZ) (Pseudomonas aeruginosa [7])	zone of inhibition at 80 µM (Trichoderma viride [8])	MIC (Pseudomonas aeruginosa [9])	diameter of the inhibition zone (DIZ) (Bacillus cereus [10])	inhibition zone (IZ) (Aspergillus flavus [11])	diameter of the inhibition zone (DIZ) (Staphylococcus aureus [13])	IC50 (QG-56)	zone of inhibition at 20 µM (Curvularia lunata [14])	diameter of the inhibition zone (DIZ) (Salmonella typhi [15])	IC50 (HeLa)	diameter of the inhibition zone (DIZ) (Salmonella typhi [16])	zone of inhibition at 80 µM (Pseudomonas aeruginosa [17])	diameter of the inhibition zone (DIZ) (Staphylococcus aureus [18])	zone of inhibition at 40 µM (Curvularia lunata [19])	also measured
COc1cc(/C=C/c2noc(/C=C/c3ccc(O)c(OC)c3)c2/N=N/c2ccc(S(=O)(=O)Nc3nc(C)cc(C)n3)cc2)ccc1O	13 mm	80 µM (≈ 52.4 µg/mL)	41.9%	> 80 µM	> 80 µM	inactive	inactive	13 mm	80 µM (≈ 52.4 µg/mL)	inactive	inactive	inactive	Not Active	9 mm	inactive	Not Active	inactive	15 mm	inactive	11 mm	zone of inhibition at 40 µM (Bacillus cereus [6]; MTCC 7350, 24 h, read-out: DIZ): 9 mm; MIC (Aspergillus niger [12]; MTCC 1108, 48 h): > 80 µM; zone of inhibition at 80 µM (Staphylococcus aureus [20]): 12 mm; MIC (Staphylococcus aureus [21]): > 80 µM; MIC (Bacillus cereus [22]): > 80 µM; IC50 (HepG2): Not Active; zone of inhibition at 40 µM (Trichoderma viride [23]): 11 mm; MIC (Curvularia lunata [24]): 80 µM (≈ 52.4 µg/mL); diameter of the inhibition zone (DIZ) (Escherichia coli [25]): inactive; MIC (Aspergillus flavus [26]; MTCC 1021, 48 h): > 80 µM; zone of inhibition at 80 µM (Bacillus cereus [27]): 11 mm; zone of inhibition at 20 µM (Trichoderma viride [28]): 9 mm; zone of inhibition at 40 µM (Pseudomonas aeruginosa [29]; ATCC 15499, 24 h, read-out: DIZ): 10 mm; IC50 (HCT-116): Not Active; zone of inhibition at 80 µM (Salmonella typhi [30]): 10 mm
COc1cc(/C=C/c2nn(-c3ccccc3)c(/C=C/c3ccc(O)c(OC)c3)c2/N=N/c2ccc(S(=O)(=O)Nc3cc(C)on3)cc2)ccc1O	13 mm	40 µM (≈ 28.2 µg/mL)	25.8%	> 80 µM	> 80 µM	inactive	inactive	13 mm	> 80 µM	inactive	inactive	inactive	> 100 µM	9 mm	inactive	100 µM	inactive	11 mm	inactive	11 mm	diameter of the inhibition zone (DIZ) (Bacillus cereus [6]): inactive; MIC (Aspergillus niger [12]): inactive; zone of inhibition at 80 µM (Staphylococcus aureus [20]): 10 mm; MIC (Staphylococcus aureus [21]): > 80 µM; zone of inhibition at 40 µM (Escherichia coli [31]): 10 mm; MIC (Bacillus cereus [22]): > 80 µM; IC50 (HepG2): Not Active; zone of inhibition at 40 µM (Trichoderma viride [23]): 11 mm; MIC (Curvularia lunata [24]): 80 µM (≈ 56.4 µg/mL); zone of inhibition at 80 µM (Escherichia coli [25]; ATCC 35218, 24 h, read-out: DIZ): 12 mm; MIC (Aspergillus flavus [26]): inactive; zone of inhibition at 80 µM (Bacillus cereus [27]): 10 mm; zone of inhibition at 20 µM (Trichoderma viride [28]): 9 mm; diameter of the inhibition zone (DIZ) (Pseudomonas aeruginosa [29]): inactive; IC50 (HCT-116): Not Active; zone of inhibition at 80 µM (Salmonella typhi [30]): 10 mm; zone of inhibition at 20 µM (Escherichia coli [32]): 9 mm
